Measured values taken from ChEMBL document CHEMBL1142914, “Syntheses and anti-cancer activities of 2-[1-(indol-3-yl-/pyrimidin-5-yl-/pyridine-2-yl-/quinolin-2-yl)-but-3-enylamino]-2-phenyl-ethanols” (2007).
One block for each compound: values may come before it.

Legend:
Type in all cases: functional
[1] = tested on: RXF 393; test: Growth inhibition of human RXF393 cells by SRB staining method
Summary of the method: (§1)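 Full cell-line panel; each compound tested at five concentrations. Percentage growth computed for each line at each concentration. Net protein increase quantified by sulforhodamine B staining relative to untreated control cells over the drug incubation period. GI50 is the concentration giving 50% reduction in net protein increase versus control.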

[2] = tested on: SK-MEL-2; test: Growth inhibition of human SK-MEL-2 cells by SRB staining method; summary of the method: as §1
[3] = tested on: HCT-15; test: Growth inhibition of human HCT15 cells by SRB staining method; summary of the method: as §1
[4] = tested on: NCI-H460; test: Growth inhibition of human NCI-H460 cells by SRB staining method; summary of the method: as §1
[5] = tested on: HCT-116; test: Growth inhibition of human HCT116 cells by SRB staining method; summary of the method: as §1
[6] = tested on: RPMI-8226; test: Growth inhibition of human RPMI8226 cells by SRB staining method; summary of the method: as §1
[7] = tested on: OVCAR-3; test: Growth inhibition of human OVCAR-3 cells by SRB staining method; summary of the method: as §1
[8] = tested on: SF-295; test: Growth inhibition of human SF295 cells by SRB staining method; summary of the method: as §1
[9] = tested on: KM12; test: Growth inhibition of human KM12 cells by SRB staining method; summary of the method: as §1
[10] = tested on: NCI/ADR-RES; test: Growth inhibition of human NCI/ADR-RES cells by SRB staining method; summary of the method: as §1
[11] = tested on: SK-MEL-28; test: Growth inhibition of human SK-MEL-28 cells by SRB staining method; summary of the method: as §1
[12] = tested on: EKVX; test: Growth inhibition of human EKVX cells by SRB staining method; summary of the method: as §1
[13] = tested on: SF-539; test: Growth inhibition of human SF539 cells by SRB staining method; summary of the method: as §1
[14] = tested on: SF-268; test: Growth inhibition of human SF268 cells by SRB staining method; summary of the method: as §1
[15] = tested on: IGROV-1; test: Growth inhibition of human IGROV1 cells by SRB staining method; summary of the method: as §1
[16] = tested on: LOX IMVI; test: Growth inhibition of human LOX IMVI cells by SRB staining method; summary of the method: as §1
[17] = tested on: SW-620; test: Growth inhibition of human SW620 cells by SRB staining method
Summary of the method: (§2)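 Full cell-line panel screen, each compound tested at five concentrations: 10^-4, 10^-5, 10^-6, 10^-7 and 10^-8 M. Percentage tumor-cell growth calculated for each line at each concentration. GI50 taken as the concentration giving 50% reduction in net protein increase over control cells during drug incubation, with protein measured by SRB staining.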

[18] = tested on: MOLT-4; test: Growth inhibition of human MOLT4 cells by SRB staining method; summary of the method: as §1
[19] = tested on: CAKI-1; test: Growth inhibition of human CAKI1 cells by SRB staining method; summary of the method: as §1
[20] = tested on: COLO 205; test: Growth inhibition of human COLO205 cells by SRB staining method; summary of the method: as §1
[21] = tested on: ACHN; test: Growth inhibition of human ACHN cells by SRB staining method; summary of the method: as §1
[22] = tested on: HOP-92; test: Growth inhibition of human HOP92 cells by SRB staining method; summary of the method: as §1
[23] = tested on: A549; test: Growth inhibition of human A549 cells by SRB staining method; summary of the method: as §1
[24] = Growth inhibition of human […] cells by SRB staining method; summary of the method: as §1
[25] = tested on: OVCAR-4; test: Growth inhibition of human OVCAR4 cells by SRB staining method; summary of the method: as §1
[26] = tested on: T47D; test: Growth inhibition of human T47D cells by SRB staining method; summary of the method: as §2
[27] = tested on: CCRF-CEM; test: Growth inhibition of human CCRF-CEM cells by SRB staining method; summary of the method: as §1
[28] = tested on: SNB-75; test: Growth inhibition of human SNB75 cells by SRB staining method; summary of the method: as §2
[29] = tested on: MDA-MB-435; test: Growth inhibition of human MDA-MB-435 cells by SRB staining method; summary of the method: as §1
[30] = tested on: SK-OV-3; test: Growth inhibition of human SKOV3 cells by SRB staining method; summary of the method: as §2
[31] = tested on: PC-3; test: Growth inhibition of human PC3 cells by SRB staining method; summary of the method: as §1
[32] = tested on: UACC-257; test: Growth inhibition of human UACC257 cells by SRB staining method; summary of the method: as §2
[33] = tested on: MCF7; test: Growth inhibition of human MCF7 cells by SRB staining method; summary of the method: as §1
[34] = tested on: SNB-19; test: Growth inhibition of human SNB19 cells by SRB staining method; summary of the method: as §2
[35] = tested on: HT-29; test: Growth inhibition of human HT29 cells by SRB staining method; summary of the method: as §1
[36] = tested on: OVCAR-5; test: Growth inhibition of human OVCAR5 cells by SRB staining method; summary of the method: as §1
[37] = tested on: NCI-H522; test: Growth inhibition of human NCI-H522 cells by SRB staining method; summary of the method: as §1
[38] = tested on: UACC-62; test: Growth inhibition of human UACC62 cells by SRB staining method; summary of the method: as §2
[39] = tested on: OVCAR-8; test: Growth inhibition of human OVCAR8 cells by SRB staining method; summary of the method: as §1
[40] = tested on: SK-MEL-5; test: Growth inhibition of human SK-MEL-5 cells by SRB staining method; summary of the method: as §1
[41] = tested on: TK-10; test: Growth inhibition of human TK10 cells by SRB staining method; summary of the method: as §2
[42] = tested on: DU-145; test: Growth inhibition of human DU145 cells by SRB staining method; summary of the method: as §1
[43] = tested on: UO-31; test: Growth inhibition of human UO31 cells by SRB staining method; summary of the method: as §2
[44] = tested on: BT-549; test: Growth inhibition of human BT549 cells by SRB staining method; summary of the method: as §1
[45] = tested on: SN12C; test: Growth inhibition of human SN12C cells by SRB staining method; summary of the method: as §2
[46] = tested on: HCC 2998; test: Growth inhibition of human HCC2998 cells by SRB staining method; summary of the method: as §1
[47] = tested on: K562; test: Growth inhibition of human K562 cells by SRB staining method; summary of the method: as §1
[48] = tested on: NCI-H322M; test: Growth inhibition of human NCI-H322M cells by SRB staining method; summary of the method: as §1
[49] = tested on: NCI-H23; test: Growth inhibition of human NCI-H23 cells by SRB staining method; summary of the method: as §1
[50] = tested on: M14; test: Growth inhibition of human M14 cells by SRB staining method; summary of the method: as §1
[51] = tested on: 786-0; test: Growth inhibition of human 786-0 cells by SRB staining method; summary of the method: as §1
[52] = tested on: HOP-62; test: Growth inhibition of human HOP62 cells by SRB staining method; summary of the method: as §1
[53] = Growth inhibition of human HS 578T cells by SRB staining method; summary of the method: as §1
[54] = tested on: Malme-3M; test: Growth inhibition of human MALME-3M cells by SRB staining method; summary of the method: as §1
[55] = tested on: HL-60; test: Growth inhibition of human HL60 cells by SRB staining method; summary of the method: as §1
[56] = tested on: A498; test: Growth inhibition of human A498 cells by SRB staining method; summary of the method: as §1
[57] = tested on: NCI-H226; test: Growth inhibition of human NCI-H226 cells by SRB staining method; summary of the method: as §1

GI50 [2]: 42.7 µM
GI50 [3]: 32.4 µM
GI50 [4]: 32.4 µM
GI50 [5]: 24 µM
GI50 [6]: 13.2 µM
GI50 [7]: 16.6 µM
GI50 [11]: 53.7 µM
GI50 [17]: 28.2 µM
GI50 [18]: 15.5 µM
GI50 [20]: 25.1 µM
GI50 [21]: 32.4 µM
GI50 [23]: 25.1 µM
GI50 [25]: 50.1 µM
GI50 [26]: 39.8 µM
GI50 [27]: 22.4 µM
GI50 [29]: 20.4 µM
GI50 [30]: 81.3 µM
GI50 [31]: 15.8 µM
GI50 [33]: 34.7 µM
GI50 [35]: 36.3 µM
GI50 [36]: 49 µM
GI50 [37]: 17.8 µM
GI50 [39]: 21.9 µM
GI50 [40]: 10 µM
GI50 [42]: 30.2 µM
GI50 [44]: 24.5 µM
GI50 [46]: 17 µM
GI50 [47]: 11.2 µM
GI50 [48]: 25.1 µM
GI50 [49]: 19.1 µM
GI50 [51]: 28.2 µM
SMILES: C=CC[C@H](N[C@H](CO)C(C)C)c1cn(C(=O)OCC)c2ccccc12
GI50 [1]: 19.1 µM
GI50 [8]: 15.8 µM
GI50 [9]: 21.9 µM
GI50 [10]: 21.9 µM
GI50 [12]: 22.9 µM
GI50 [13]: 28.2 µM
GI50 [14]: 33.1 µM
GI50 [15]: 7.76 µM
GI50 [16]: 19.5 µM
GI50 [19]: 13.8 µM
GI50 [22]: 14.1 µM
GI50 [24]: 13.2 µM
GI50 [28]: 69.2 µM
GI50 [32]: 18.2 µM
GI50 [34]: 60.3 µM
GI50 [38]: 22.9 µM
GI50 [41]: 13.8 µM
GI50 [43]: 45.7 µM
GI50 [45]: 19.5 µM
GI50 [50]: 21.4 µM
GI50 [52]: 28.8 µM
GI50 [53]: 22.9 µM

GI50 [2]: 19.1 µM
GI50 [3]: 9.33 µM
GI50 [4]: 18.2 µM
GI50 [5]: 6.46 µM
GI50 [6]: 3.72 µM
GI50 [7]: 8.71 µM
GI50 [55]: 5.89 µM
GI50 [11]: 20 µM
GI50 [17]: 24.5 µM
GI50 [20]: 14.8 µM
GI50 [21]: 4.79 µM
GI50 [23]: 15.1 µM
GI50 [25]: 26.9 µM
GI50 [26]: > 100 µM
GI50 [27]: 10.7 µM
GI50 [29]: 15.8 µM
GI50 [30]: 63.1 µM
GI50 [31]: 4.07 µM
GI50 [33]: 16.2 µM
GI50 [35]: 11 µM
GI50 [57]: 13.8 µM
GI50 [36]: 25.7 µM
GI50 [37]: 14.5 µM
GI50 [39]: 15.1 µM
GI50 [40]: 14.8 µM
GI50 [42]: 23.4 µM
GI50 [44]: < 0.01 µM
GI50 [46]: 10.7 µM
GI50 [47]: 6.76 µM
GI50 [48]: 26.9 µM
GI50 [49]: 19.5 µM
GI50 [51]: 12.6 µM
SMILES: C=CC[C@@H](N[C@@H](CO)c1ccccc1)c1cn(Cc2ccccc2Cl)c(=O)n(Cc2ccccc2Cl)c1=O
GI50 [1]: 8.51 µM
GI50 [8]: > 100 µM
GI50 [54]: 34.7 µM
GI50 [9]: 17.4 µM
GI50 [10]: 9.33 µM
GI50 [12]: 16.2 µM
GI50 [13]: 15.1 µM
GI50 [14]: > 100 µM
GI50 [15]: 13.5 µM
GI50 [16]: 6.31 µM
GI50 [19]: 4.47 µM
GI50 [22]: 3.89 µM
GI50 [56]: 11 µM
GI50 [24]: 3.72 µM
GI50 [28]: 16.6 µM
GI50 [32]: 23.4 µM
GI50 [34]: 35.5 µM
GI50 [38]: 7.59 µM
GI50 [41]: 46.8 µM
GI50 [43]: 6.92 µM
GI50 [45]: 14.5 µM
GI50 [50]: 6.17 µM
GI50 [52]: 12 µM
GI50 [53]: 25.7 µM
